Assay results published in ChEMBL document CHEMBL1208742, “Synthesis and evaluation of beta-carboline derivatives as inhibitors of human immunodeficiency virus” (Bioorg Med Chem Lett, 2010).
Values belong to the molecule of their own block, whether it stands above or below them. Calls of active or inactive are those of the source. The rule behind the calls is not given here.

Assays:
[1] = tested on: Human immunodeficiency virus 1; assay: Antiviral activity against HIV1 NL4.3 infected in human CEM-GFP cells assessed as inhibition p24 antigen production at non cytotoxic concentration after 8 days by ELISA; format: functional
Method in brief: (§1)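 CEM-GFP T cells carry a stably integrated LTR-driven GFP gene that is trans-activated by Tat on infection. Cells were infected with HIV-1 NL4.3 at MOI 0.05 and incubated with compound for up to 8 days post infection. Viral p24 was read by ELISA. Line 2 was tested at each compound's non-cytotoxic concentration. IC50 is 50% protection from virus, n = 3.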

[2] = Cytotoxicity against human CEM cells expressing green fluorescent protein assessed as oncytotoxic concentration by MTT assay; format: cell-based, CCRF-CEM; conditions: read-out: Activity
Method in brief: (§2)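 MTT cell viability assay in CEM-GFP cells. CC50 is the concentration reducing proliferation by 50%, n = 3. The non-cytotoxic concentration was chosen from these MTT results for the antiviral testing.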

[3] = tested on: Human immunodeficiency virus 1; assay: Antiviral activity against HIV1 NL4.3 infected in human CEM-GFP cells assessed as inhibition p24 antigen production after 8 days by ELISA; format: functional, organism-based; conditions: Human immunodeficiency virus 1, NL4.3, CEM-GFP, 192 h; method in brief: as §1
[4] = Therapeutic index, ratio of CC50 for human CEM cells expressing green fluorescent protein to IC50 for HIV1 NL4.3; format: cell-based, CCRF-CEM; conditions: read-out: TI
Method in brief: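 Therapeutic index is CC50 (MTT proliferation in CEM-GFP cells, n = 3) divided by IC50 (p24 ELISA protection of HIV-1 NL4.3-infected CEM-GFP cells, n = 3).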

[5] = Cytotoxicity against human CEM cells expressing green fluorescent protein by MTT assay; format: cell-based, CCRF-CEM; method in brief: as §2

SMILES: Cc1nc(C(=O)N2CCSCC2)cc2c3ccccc3n(Cc3ccc(F)cc3)c12
inhibition [1]: inactive
MNTC [2]: 23.8 µM

IC50 [3]: 2.9 µM
SMILES: COC(=O)c1cc2c([nH]c3ccccc32)c(C=O)n1
selectivity ratio [4]: 7
CC50 [5]: 20.3 µM
MNTC [2]: 9.83 µM

SMILES: CC(C)=CCn1c2ccccc2c2cc(C(=O)N3CCSCC3)nc(C)c21
inhibition [1]: inactive
MNTC [2]: 19.8 µM

SMILES: COC(=O)c1cc2c3ccccc3n(Cc3ccccc3)c2c(C)n1
inhibition [1]: inactive
MNTC [2]: 15.1 µM

SMILES: Cc1nc(C(=O)N2CCOCC2)cc2c1[nH]c1ccccc12
inhibition [1]: inactive
MNTC [2]: 27.1 µM

SMILES: CC1=NC(C(=O)O)Cc2c1[nH]c1ccccc21 (centres undefined)
inhibition (INH) [1]: 16.48%
MNTC [2]: 17.5 µM

SMILES: COC(=O)c1cc2c3ccccc3n(C)c2c(C)n1
inhibition [1]: inactive
MNTC [2]: 19.7 µM

SMILES: COC(=O)c1cc2c([nH]c3ccccc32)c(C)n1
inhibition (INH) [1]: 21.3%
MNTC [2]: 4.17 µM

SMILES: COC(=O)c1cc2c3ccccc3n3c(=O)ccc(n1)c23
inhibition [1]: inactive
MNTC [2]: 3.59 µM

SMILES: CCn1c2ccccc2c2cc(C(=O)OC)nc(C)c21
inhibition [1]: inactive
MNTC [2]: 3.73 µM

SMILES: COC(=O)C1Cc2c([nH]c3ccccc23)C(C)=N1 (centres undefined)
inhibition (INH) [1]: 17.26%
MNTC [2]: 18.6 µM

SMILES: Cc1nc(C(=O)N2CCSCC2)cc2c3ccccc3n(Cc3ccccc3)c12
inhibition [1]: inactive
MNTC [2]: 6.22 µM

SMILES: CCCCn1c2c(c3ccccc31)CC(CCCC)(C(=O)OC)N=C2C (centres undefined)
inhibition [1]: inactive
MNTC [2]: 14.1 µM

SMILES: CCCCn1c2ccccc2c2cc(C(=O)N3CCSCC3)nc(C)c21
inhibition [1]: inactive
MNTC [2]: 1.36 µM

SMILES: CCCCC1(C(=O)OC)Cc2c([nH]c3ccccc23)C(C)=N1 (centres undefined)
inhibition (INH) [1]: 12.17%
MNTC [2]: 8.39 µM

SMILES: CCCn1c2ccccc2c2cc(C(=O)OC)nc(C)c21
inhibition [1]: inactive
MNTC [2]: 3.54 µM

SMILES: C#CCn1c2ccccc2c2cc(C(=O)N3CCSCC3)nc(C)c21
inhibition [1]: inactive
MNTC [2]: 21.5 µM

IC50 [3]: 1.04 µM
SMILES: Cc1cn([C@H]2C[C@H](N=[N+]=[N-])[C@@H](CO)O2)c(=O)[nH]c1=O [ZIDOVUDINE]
CC50 [5]: 23 µM

SMILES: CCCCn1c2ccccc2c2cc(C(=O)OC)nc(C)c21
inhibition [1]: inactive
MNTC [2]: 1.69 µM

SMILES: Cc1nc(C(=O)N2CCSCC2)cc2c1[nH]c1ccccc12
inhibition (INH) [1]: 16.9%
MNTC [2]: 1.61 µM

SMILES: Cc1nc(C(=O)N2CCCCC2)cc2c1[nH]c1ccccc12
inhibition [1]: inactive
MNTC [2]: 1.71 µM
